Assays:
[1] = target: T1, Macrophage migration inhibitory factor (Homo sapiens, UniProt P14174); experiment: Inhibition of human MIF tautomerase activity
T1 sequence (P14174 whole entry): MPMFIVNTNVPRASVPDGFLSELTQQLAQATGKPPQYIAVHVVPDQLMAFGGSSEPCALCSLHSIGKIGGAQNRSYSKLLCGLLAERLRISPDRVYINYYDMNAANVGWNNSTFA
Procedure, shortened: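 Wild-type human MIF (500 nM final) preincubated with compound for 2 h at room temperature over 24 nM–50 μM or 98–200 μM. Buffer: 50 mM potassium phosphate, 0.5 mM EDTA, pH 6, no detergent. Reaction started with 533 μM freshly made D-dopachrome methyl ester; end-point absorbance at 475 nm after 2 min. Triplicate runs; IC50 by nonlinear regression.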

[2] = target: T1, Macrophage migration inhibitory factor; experiment: Inhibition of human MIF tautomerase activity in presence of Triton X-100 as detergent
Procedure, shortened: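 Counter-screen for aggregation-based inhibition, with 0.1% v/v Triton X-100 in both buffer and enzyme stock. Wild-type human MIF (500 nM) preincubated with compound for 2 h at room temperature in 50 mM potassium phosphate, 0.5 mM EDTA, pH 6. 533 μM D-dopachrome methyl ester added; 475 nm end-point read at 2 min. IC50 by nonlinear regression.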

[3] = target: T2, Macrophage migration inhibitory factor (Homo sapiens) (UniProt P14174); experiment: Inhibition of human MIF tautomerase activity at 200 uM
T2 sequence (whole entry): T1 sequence (P14174 whole entry)
Procedure, shortened: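 Wild-type human MIF (500 nM) preincubated with compound at 200 μM for 2 h at room temperature in 50 mM potassium phosphate, 0.5 mM EDTA, pH 6. Reaction started with 533 μM fresh D-dopachrome methyl ester. Percent inhibition taken from absorbance at 475 nm 2 min after substrate addition.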

SMILES	IC50 [1] [µM]	IC50 [2] [µM]	inhibition [3] [%]
O=Nc1c(-c2ccccc2)cc2ccccn12	121		
S=C(Nc1ccccc1)Nc1nncs1	0.3	0.42	
CCCCOC(=O)Sc1nc2ccccc2o1	0.08	0.15	
c1ccc(NCn2nnc3ccccc32)nc1			69
COC(=O)CSc1nnc(-c2cccs2)n1C	18.6	28.4	
O=[N+]([O-])c1cc(S(=O)(=O)C(F)(F)F)ccc1Sc1nnc(S)s1	9.5		
CCOC(=O)/C(C#N)=C/c1ccc(O)cc1O	62.1	110	
CC(=O)c1cc2ccc(O)cc2oc1=O	45.2	103	
O=[N+]([O-])c1ccc(NCc2ccco2)c2nonc12	60.4		
Cc1ccc(C(=O)/C=C/Nc2ccc(F)cc2F)o1	57.5		

Results, then the compound that gave them:

IC50 [1] [µM]	IC50 [2] [µM]	inhibition [3] [%]	SMILES
64.2			O=C(c1ccccc1)c1cc2ccc(O)cc2oc1=O
0.05	0.05		O=C(Oc1ccc(-c2ccccc2)nn1)c1cccs1
6.9	12.2		COc1ccccc1C(=O)n1nnc2ccccc21
2.8	4.2		O=C(NOC(=O)c1ccccc1Br)c1ccc(Cl)cc1
1.04	1.01		S=C(Nc1ccccn1)Nc1ccccc1Cl
